# Results taken from article PMC11677264 (Biochemistry, 2023).
# Assays:
# [1] = target: T1, AmgK (N-acetylmuramic acid/N-acetylglucosamine kinase) (Pseudomonas aeruginosa, UniProt Q9I5U1); assay: 2D-ITC, fit to ordered-sequential rate equation; type: biochemical
# Procedure, shortened: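 AmgK in the calorimeter cell (650 nM with NAM, 300 nM with NAG) with ATP at 13.5 mM. Eighteen 1 μL injections of NAM or NAG (160 mM syringe stock), ~800 μM sugar at the start of each, spaced ≥1200 s. Run ~8–10 h with stirring, in duplicate. Thermograms converted to rate versus [ATP] versus [sugar] data sets and fitted to the ordered-sequential equation.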
# [2] = target: T1, AmgK (N-acetylmuramic acid/N-acetylglucosamine kinase); assay: pyruvate kinase/lactate dehydrogenase-coupled ATP-recycling assay, NADH at […] nm; type: biochemical
# [3] = tested on: Nc1ncnc2c1ncn2[C@@H]1O[C@H](COP(=O)(O)OP(=O)(O)OP(=O)(O)O)[C@@H](O)[C@H]1O; assay: purified protein; conditions: saturating NAG 4 mM
# T1 sequence (Q9I5U1 whole entry): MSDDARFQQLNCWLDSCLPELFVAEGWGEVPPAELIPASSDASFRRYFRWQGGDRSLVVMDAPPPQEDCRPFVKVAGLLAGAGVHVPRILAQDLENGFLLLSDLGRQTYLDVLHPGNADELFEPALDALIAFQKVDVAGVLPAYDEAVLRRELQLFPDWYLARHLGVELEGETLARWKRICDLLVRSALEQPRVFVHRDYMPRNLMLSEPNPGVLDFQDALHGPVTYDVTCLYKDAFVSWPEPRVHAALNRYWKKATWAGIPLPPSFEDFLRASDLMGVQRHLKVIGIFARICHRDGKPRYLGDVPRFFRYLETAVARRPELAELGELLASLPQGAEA
compound,measurement,setting,value
Nc1ncnc2c1ncn2[C@@H]1O[C@H](COP(=O)(O)OP(=O)(O)O)[C@@H](O)[C@H]1O [ADP],Ki,[1],694 ± 128 µM
Nc1ncnc2c1ncn2[C@@H]1O[C@H](COP(=O)(O)OP(=O)(O)NP(=O)(O)O)[C@@H](O)[C@H]1O [AMP-PNP],Ki,[2],471 ± 169 µM
AmgK (N-acetylmuramic acid/N-acetylglucosamine kinase) (Pseudomonas aeruginosa PAO1),Km,[3],70 ± 12 µM
